# Most compounds without a hit are left out; they make up all but 3.5% or so of the library.
# MrgX1 PAM: allosterically activates human MrgX1 receptor signaling; Q96LB2; MrgX1-HEK293, Fluo-4 calcium flux, FDSS; stronger effect = higher value; B-score at 10 µM; actives 0.63% (n = 310,000);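 active = plate-corrected calcium response at least 3 library SD above typical, normal starting fluorescence, not activating the receptor alone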;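 also: compound read alongside a low EC10 to EC30 dose of BAM8-22 agonist; peak minus trough fluorescence over baseline measured at the second addition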
# Target sequence (Q96LB2 whole entry, looked up): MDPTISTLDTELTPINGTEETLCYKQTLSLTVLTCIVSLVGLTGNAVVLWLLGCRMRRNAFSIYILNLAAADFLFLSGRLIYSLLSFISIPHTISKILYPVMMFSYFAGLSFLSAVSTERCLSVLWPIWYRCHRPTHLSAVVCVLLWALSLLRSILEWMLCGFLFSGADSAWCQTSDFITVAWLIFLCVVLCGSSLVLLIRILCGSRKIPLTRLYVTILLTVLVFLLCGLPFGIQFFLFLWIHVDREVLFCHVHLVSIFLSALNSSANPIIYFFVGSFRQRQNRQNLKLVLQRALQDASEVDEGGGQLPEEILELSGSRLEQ
# MrgX1 antagonist: antagonists of human MrgX1 receptor | Q96LB2 | MRGX1-HEK293 calcium flux, Fluo-4, BAM8-22 antagonism; stronger effect = lower value | B-score at 10 µM | actives 1.3% (n = 310,000);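 active = calcium-response B-score plate-corrected more than 3 library SD below zero, starting fluorescence within 5 deviations, no agonist response on first addition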;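 also: peak minus trough fluorescence over baseline after final BAM8-22 challenge near maximal dose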
# RGS4 inh: human RGS4 inhibition. P49798. HEK293 M3R/RGS4 inducible, Fluo-4 calcium flux; stronger effect = higher value; triggered by carbachol at its EC20. B-score at 10 µM. actives 0.45% (n = 310,000). AID 463165;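 active = B-score, a plate-corrected calcium signal, over three deviations above library mean, with baseline fluorescence within five deviations of library mean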;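 also: RGS4 expression induced by doxycycline in cells with stable M3 receptor; B-score is computed from the integrated fluorescence ratio over baseline after carbachol; higher B-score means a larger calcium signal and so more RGS4 inhibition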
# MrgX1 ag: human MrgX1 receptor agonism, primary screen; MrgX1-HEK293 cells, Fluo-4 calcium fluorescence, agonist mode; stronger effect = higher value; AID 588627; B-score at 10 µM; actives 0.44% (n = 310,000); Q96LB2;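 active = calcium response B-score plate-corrected fluorescence ratio at least 3 library SD, with starting fluorescence B-score inside 5 SD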
#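 Material: MrgX1-expressing HEK293 cells / Dosing: compound as first of three additions / Incubation: overnight seeding, then 1 h dark dye loading / Signal: Fluo-4 NW calcium fluorescence / Evaluation: B-scored fluorescence response ratio / Benchmarks: positive and negative control wells on each plate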
# RGS4 act: potentiators or activators of RGS4; B-score at 10 µM; HEK293 M3R/inducible RGS4, carbachol calcium flux Fluo4; stronger effect = lower value; actives 0.92% (n = 310,000);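 active = B-score of the integrated calcium signal more than 4 SD below the library mean, with starting fluorescence not abnormally high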;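 also: negative B-score means reduced calcium response which marks RGS4 activation or potentiation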
#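 test system = M3R-expressing HEK293 line, RGS4 induced by doxycycline | probe or stimulus = carbachol at ECmax as muscarinic agonist stimulus | timing = dye loading 30 min 37 °C, buffer rest 30 min RT | signal = calcium dye Fluo4 fluorescence | evaluation = B score from integrated fluorescence ratio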
# An asterisk follows results filed as active; i = inactive; . = no result shown; ! = not active in a repeat.
SMILES,MrgX1 PAM,MrgX1 antagonist,RGS4 inh,MrgX1 ag,RGS4 act
CC(C)c1ccc(NC2CCCN(C(=O)CCc3cn[nH]c3)C2)cc1 (centres undefined),i,i,i,i,i
Cc1[nH]c(=S)c(C#N)c(-c2ccco2)c1C(=O)N(C)C,i,i,i,i,i
C/C(=C/CCC(C)[C@H]1CC[C@@]2(C)C3=C(CC[C@]12C)[C@@]1(C)CCC(=O)C(C)(C)[C@@H]1CC3)C(=O)O (some centres undefined),i,i,i,i,-11.5*
Cc1ccc(NC(=O)CC2NCCNC2=O)cc1Cl (centres undefined),i,i,i,i,i
O=C(NCCN1C(=O)S/C(=C\c2cccs2)C1=O)[C@H](Cc1ccccc1)N1C(=O)c2ccccc2C1=O,i,-8.4*,i,i,i
CCOc1ccc(NC(=O)NNC(=O)COc2ccc3ccccc3c2)cc1,i,-6.7*,i,i,i
O=C1c2ccccc2-c2cccc(NS(=O)(=O)c3ccc(C(F)(F)F)cc3)c21,i,i,i,i,-6.97*
O=C(NNC(=S)NC(=O)c1ccccc1)c1ccc([N+](=O)[O-])cc1,i,i,i,76.7*,i
CCc1nnc(NC(=O)CSc2nccn2-c2cccc(C)c2)s1,i,i,i,i,i
COc1cccc(NC(=O)CSc2nnnn2C2CCCCC2)c1,.,.,i,.,i
O=C(NC1CCCCCC1)C1CC(=O)N(c2ccc(Cl)cc2)C1 (centres undefined),i,i,i,i,i
Cc1nnc2n(c1=O)N=C(c1ccc(Cl)cc1)CS2,i,i,i,i,i
C=CCn1c(SCCCC)nc(O)cc1=O,10.4*!,i,i,i,i
N#Cc1cc2c(nc1SCc1ccc(Cl)cc1)CCCC2,i,i,i,i,-6.99*
Cc1ccc(C(=O)O/N=C2/CC3CCC2(C)[C@@]3(C)CBr)cc1 (some centres undefined),i,i,i,i,i
CC(/C=C/c1ccccc1)=N/NC(=O)CCC(=O)Nc1ccccc1C,i,i,i,i,i
Cc1ccc(-c2nnn(CC(=O)N3CCN(c4ccccc4)CC3)n2)o1,i,i,i,i,-7.58*
Cc1ccc(C2c3c(-c4ccccc4O)n[nH]c3C(=O)N2Cc2ccncc2)cc1 (centres undefined),i,i,i,i,i
COc1cc(/C=C2/N=C(c3ccccc3)OC2=O)c(F)cc1OCc1ccccc1,i,-4.86*,i,i,i
CC(C)c1ccc2c(c1)C(N1CCNCC1)Cc1ccc(F)cc1S2 (centres undefined),i,i,i,i,-8.7*
CC(C)C(C(=O)Nc1ccncc1)c1ccc(Cl)cc1 (centres undefined),i,-4.58*,i,i,i
CC1CCN(CCCCOc2ccc(F)cc2)CC1,i,i,i,i,i
COc1ccccc1OCC(=O)Nc1ccc(NC(=O)COc2ccccc2OC)cc1,i,i,i,i,i
Cn1c(CS/C(N)=N/N=C/c2ccccc2)c(Br)c(=O)n1-c1ccccc1,i,i,i,46.1*,i
CCOc1ccc(CNC(=O)C2CCN(c3nn4c(=O)cc(C)nc4s3)CC2)cc1,i,i,i,i,i
O=C(C[n+]1cc(Br)cc2ccccc21)c1ccc(Cl)cc1,7.36*,i,i,i,i
CNc1cccc2c1C(=O)c1ccccc1C2=O,i,i,i,i,i
CC(C)(C)c1cc(O)c(C(C)(C)C)cc1O,i,i,i,41.5*,-8.54*
O=S(=O)(c1ccccc1)c1cnc(-c2ccccc2)nc1N1CCCC1,i,i,i,i,i
Cn1c(Sc2ccccc2Cl)c(C=O)c2ccccc21,i,i,i,i,-8.54*

# From PubChem BioAssay
